Laboratory results as given in ChEMBL document CHEMBL1154983, “Arylpiperazine-containing pyrrole 3-carboxamide derivatives targeting serotonin 5-HT(2A), 5-HT(2C), and the serotonin transporter as a potential antidepressant” (Bioorg Med Chem Lett, 2010).

What was measured:
Mus musculus [1] = experiment: Antidepressant activity in mouse assessed as decrease in duration of immobility at 100 mg/kg, po during final 5 mins of the 6 mins session by forced swimming test; format: functional; set-up: scale not given: the % may be the effect or the level left
Procedure, shortened: (§1)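 Mice swam 10 min in a 25-cm glass cylinder (10 cm diameter) holding 15 cm of water at 23 1 °C. Twenty-four hours later, drug was given po 60 min before retesting. Immobility (floating upright with only small movements keeping head above water) was totalled over the last 5 min of the 6-min test.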

Mus musculus [2] = experiment: Antidepressant activity in mouse assessed as decrease in duration of immobility at 10 mg/kg, po during final 5 mins of the 6 mins session by forced swimming test; format: functional; set-up: scale not given: the % may be the effect or the level left; procedure, shortened: as §1
[3] = target: T1, 5-hydroxytryptamine receptor 1A (Homo sapiens, UniProt P08908); experiment: Inhibition of 5HT1A receptor
T1 sequence (P08908 whole entry): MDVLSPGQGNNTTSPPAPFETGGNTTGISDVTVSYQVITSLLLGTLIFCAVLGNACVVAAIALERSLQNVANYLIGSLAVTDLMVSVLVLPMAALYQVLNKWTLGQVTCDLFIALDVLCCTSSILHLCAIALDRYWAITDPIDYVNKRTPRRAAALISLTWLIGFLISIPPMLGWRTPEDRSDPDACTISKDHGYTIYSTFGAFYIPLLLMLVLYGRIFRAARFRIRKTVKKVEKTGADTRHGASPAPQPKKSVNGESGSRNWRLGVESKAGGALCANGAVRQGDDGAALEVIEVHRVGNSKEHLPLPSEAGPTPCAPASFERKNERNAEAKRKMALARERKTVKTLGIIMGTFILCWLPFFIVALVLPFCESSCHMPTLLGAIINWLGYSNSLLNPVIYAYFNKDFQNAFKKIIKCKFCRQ

[4] = target: 5-hydroxytryptamine receptor 6 (Homo sapiens, UniProt P50406); experiment: Inhibition of 5HT6 receptor
[5] = target: 5-hydroxytryptamine receptor 7 (Homo sapiens, UniProt P34969); experiment: Inhibition of 5HT7 receptor
D(2) dopamine receptor = D(2) dopamine receptor (Homo sapiens, UniProt P14416); experiment: Inhibition of dopamine D2 receptor
D(3) dopamine receptor = D(3) dopamine receptor (Homo sapiens, UniProt P35462); experiment: Inhibition of dopamine D3 receptor
D(4) dopamine receptor = target: T2, D(4) dopamine receptor (Homo sapiens, UniProt P21917); experiment: Inhibition of dopamine D4 receptor
T2 sequence (P21917 whole entry): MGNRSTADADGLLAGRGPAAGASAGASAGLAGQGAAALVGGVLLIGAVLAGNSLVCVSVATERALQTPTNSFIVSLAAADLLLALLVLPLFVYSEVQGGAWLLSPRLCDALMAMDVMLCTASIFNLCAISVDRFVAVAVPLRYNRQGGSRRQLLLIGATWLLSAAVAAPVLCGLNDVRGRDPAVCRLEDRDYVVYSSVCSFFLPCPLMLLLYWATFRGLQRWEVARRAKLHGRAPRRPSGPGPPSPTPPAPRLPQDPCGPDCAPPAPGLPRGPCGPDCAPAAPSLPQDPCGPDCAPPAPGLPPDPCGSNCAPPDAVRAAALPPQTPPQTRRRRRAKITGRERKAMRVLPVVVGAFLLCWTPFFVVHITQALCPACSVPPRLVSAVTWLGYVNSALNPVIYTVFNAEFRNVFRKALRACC

Cytochrome P450 1A2 = target: T3, Cytochrome P450 1A2 (Homo sapiens, UniProt P05177); experiment: Inhibition of CYP1A2; format: ADME
T3 sequence (P05177 whole entry): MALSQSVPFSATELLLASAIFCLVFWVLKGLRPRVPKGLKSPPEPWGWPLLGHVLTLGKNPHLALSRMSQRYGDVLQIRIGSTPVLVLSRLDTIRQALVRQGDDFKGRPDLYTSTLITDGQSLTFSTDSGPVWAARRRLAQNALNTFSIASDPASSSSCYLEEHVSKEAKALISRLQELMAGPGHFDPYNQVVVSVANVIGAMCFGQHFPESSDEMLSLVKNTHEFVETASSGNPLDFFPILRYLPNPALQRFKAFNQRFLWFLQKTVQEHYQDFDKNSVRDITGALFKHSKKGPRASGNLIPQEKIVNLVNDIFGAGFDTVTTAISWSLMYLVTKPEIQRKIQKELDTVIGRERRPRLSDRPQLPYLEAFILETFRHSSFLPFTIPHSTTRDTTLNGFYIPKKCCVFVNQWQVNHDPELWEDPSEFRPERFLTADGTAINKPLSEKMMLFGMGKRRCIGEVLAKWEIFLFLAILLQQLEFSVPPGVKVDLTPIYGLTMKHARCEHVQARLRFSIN

Cytochrome P450 2D6 = Cytochrome P450 2D6 (Homo sapiens, UniProt P10635); experiment: Inhibition of CYP2D6; format: ADME
Cytochrome P450 3A4 = Cytochrome P450 3A4 (Homo sapiens, UniProt P08684); experiment: Inhibition of CYP3A4; format: ADME
Cytochrome P450 2C9 = Cytochrome P450 2C9 (Homo sapiens, UniProt P11712); experiment: Inhibition of CYP2C9; format: ADME
Chain of Cytochrome P450 2C9 (P11712 whole entry): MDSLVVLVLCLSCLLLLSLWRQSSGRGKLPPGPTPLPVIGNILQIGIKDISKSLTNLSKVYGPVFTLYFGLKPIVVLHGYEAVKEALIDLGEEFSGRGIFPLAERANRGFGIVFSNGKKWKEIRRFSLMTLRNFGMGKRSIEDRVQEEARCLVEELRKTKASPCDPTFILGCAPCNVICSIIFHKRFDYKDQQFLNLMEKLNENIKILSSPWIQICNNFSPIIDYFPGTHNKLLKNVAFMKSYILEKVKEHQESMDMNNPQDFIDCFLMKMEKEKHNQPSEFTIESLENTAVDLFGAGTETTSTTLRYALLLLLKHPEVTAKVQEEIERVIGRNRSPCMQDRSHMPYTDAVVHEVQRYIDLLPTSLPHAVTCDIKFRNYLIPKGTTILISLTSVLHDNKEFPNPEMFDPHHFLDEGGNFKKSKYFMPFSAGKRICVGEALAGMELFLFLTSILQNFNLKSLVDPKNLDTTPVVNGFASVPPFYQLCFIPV

Chain of Cytochrome P450 3A4 (P08684 whole entry): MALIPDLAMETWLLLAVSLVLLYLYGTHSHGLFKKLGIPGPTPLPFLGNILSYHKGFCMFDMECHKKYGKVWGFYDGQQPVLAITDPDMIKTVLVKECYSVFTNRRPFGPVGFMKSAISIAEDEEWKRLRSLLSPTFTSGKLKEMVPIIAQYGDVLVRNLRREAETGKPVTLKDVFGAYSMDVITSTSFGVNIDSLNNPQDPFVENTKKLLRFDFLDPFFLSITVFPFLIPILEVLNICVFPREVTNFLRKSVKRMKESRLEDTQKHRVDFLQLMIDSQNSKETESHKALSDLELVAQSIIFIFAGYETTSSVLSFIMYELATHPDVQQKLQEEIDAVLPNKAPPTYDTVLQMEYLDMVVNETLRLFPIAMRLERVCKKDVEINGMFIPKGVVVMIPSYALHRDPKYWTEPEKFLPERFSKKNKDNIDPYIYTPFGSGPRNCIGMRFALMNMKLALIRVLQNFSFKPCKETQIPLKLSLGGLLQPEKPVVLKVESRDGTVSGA
Chain of 5-hydroxytryptamine receptor 7 (P34969 whole entry): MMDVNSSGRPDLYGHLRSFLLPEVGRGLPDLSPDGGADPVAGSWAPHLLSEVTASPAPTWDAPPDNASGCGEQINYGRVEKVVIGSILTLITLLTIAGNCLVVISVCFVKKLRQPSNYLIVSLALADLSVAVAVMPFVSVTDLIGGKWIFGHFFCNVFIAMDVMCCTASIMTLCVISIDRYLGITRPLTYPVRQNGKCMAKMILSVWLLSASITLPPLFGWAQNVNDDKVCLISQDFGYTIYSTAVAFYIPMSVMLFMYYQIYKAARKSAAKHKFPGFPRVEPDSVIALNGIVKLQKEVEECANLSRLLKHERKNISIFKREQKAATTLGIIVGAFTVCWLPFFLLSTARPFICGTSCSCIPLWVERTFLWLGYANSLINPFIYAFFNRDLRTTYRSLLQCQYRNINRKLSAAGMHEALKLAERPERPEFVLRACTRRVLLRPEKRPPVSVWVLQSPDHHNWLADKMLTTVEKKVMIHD
Chain of 5-hydroxytryptamine receptor 6 (P50406 whole entry): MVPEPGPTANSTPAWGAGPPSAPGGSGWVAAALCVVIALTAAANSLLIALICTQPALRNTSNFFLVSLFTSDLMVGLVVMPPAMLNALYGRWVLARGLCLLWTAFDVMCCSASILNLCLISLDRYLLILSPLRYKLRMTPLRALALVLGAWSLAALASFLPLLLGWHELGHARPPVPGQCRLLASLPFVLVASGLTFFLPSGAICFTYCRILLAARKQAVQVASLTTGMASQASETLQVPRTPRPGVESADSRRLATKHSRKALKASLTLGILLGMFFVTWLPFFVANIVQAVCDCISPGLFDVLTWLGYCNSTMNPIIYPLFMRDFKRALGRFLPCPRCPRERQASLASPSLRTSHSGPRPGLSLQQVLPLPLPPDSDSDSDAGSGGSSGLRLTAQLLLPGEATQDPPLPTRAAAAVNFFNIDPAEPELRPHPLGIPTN
Chain of D(3) dopamine receptor (P35462 whole entry): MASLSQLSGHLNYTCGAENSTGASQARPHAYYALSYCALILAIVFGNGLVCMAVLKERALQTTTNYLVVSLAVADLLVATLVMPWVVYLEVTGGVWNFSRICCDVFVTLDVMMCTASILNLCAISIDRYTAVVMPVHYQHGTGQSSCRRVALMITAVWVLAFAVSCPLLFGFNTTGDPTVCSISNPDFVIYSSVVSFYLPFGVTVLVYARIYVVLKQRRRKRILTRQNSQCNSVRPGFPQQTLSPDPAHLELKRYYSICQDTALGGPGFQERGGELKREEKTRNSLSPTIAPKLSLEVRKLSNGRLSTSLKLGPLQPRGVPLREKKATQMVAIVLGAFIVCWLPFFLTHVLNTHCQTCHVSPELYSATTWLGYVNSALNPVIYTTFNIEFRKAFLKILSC
Chain of D(2) dopamine receptor (P14416 whole entry): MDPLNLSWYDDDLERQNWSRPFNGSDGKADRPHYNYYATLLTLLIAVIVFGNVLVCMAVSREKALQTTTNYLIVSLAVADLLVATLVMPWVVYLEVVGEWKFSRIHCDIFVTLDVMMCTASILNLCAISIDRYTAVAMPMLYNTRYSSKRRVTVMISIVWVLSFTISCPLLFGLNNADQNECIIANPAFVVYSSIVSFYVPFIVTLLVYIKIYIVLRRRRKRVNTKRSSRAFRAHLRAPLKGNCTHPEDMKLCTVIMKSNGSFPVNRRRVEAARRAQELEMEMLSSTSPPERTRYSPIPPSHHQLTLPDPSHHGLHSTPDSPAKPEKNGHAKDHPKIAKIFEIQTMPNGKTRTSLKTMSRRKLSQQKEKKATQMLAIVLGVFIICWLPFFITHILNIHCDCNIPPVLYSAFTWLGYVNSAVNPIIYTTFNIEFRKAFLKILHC
Chain of Cytochrome P450 2D6 (P10635 whole entry): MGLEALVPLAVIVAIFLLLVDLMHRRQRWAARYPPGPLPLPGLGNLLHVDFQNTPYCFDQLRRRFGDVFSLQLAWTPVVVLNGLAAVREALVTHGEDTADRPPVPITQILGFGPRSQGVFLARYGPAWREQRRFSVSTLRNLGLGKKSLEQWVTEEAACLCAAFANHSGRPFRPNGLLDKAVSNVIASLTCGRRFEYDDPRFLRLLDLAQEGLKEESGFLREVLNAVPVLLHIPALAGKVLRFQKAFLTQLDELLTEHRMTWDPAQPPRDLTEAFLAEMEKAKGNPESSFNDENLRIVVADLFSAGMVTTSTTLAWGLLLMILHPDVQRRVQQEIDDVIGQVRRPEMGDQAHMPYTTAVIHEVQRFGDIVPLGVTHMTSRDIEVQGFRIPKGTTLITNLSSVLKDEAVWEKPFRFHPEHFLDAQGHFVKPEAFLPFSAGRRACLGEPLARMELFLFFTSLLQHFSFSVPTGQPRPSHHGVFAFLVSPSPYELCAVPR

IC50 [3]: 54 nM | IC50 [4]: 713 nM | IC50 [5]: 333 nM | IC50 (D(2) dopamine receptor): 2540 nM | IC50 (D(3) dopamine receptor): 915 nM | IC50 (D(4) dopamine receptor): 984 nM | IC50 (Cytochrome P450 1A2): > 20000 nM | IC50 (Cytochrome P450 2D6): > 20000 nM | IC50 (Cytochrome P450 3A4): > 20000 nM | IC50 (Cytochrome P450 2C9): 9700 nM
SMILES: Cc1c(C(=O)NCCCN2CCN(c3cccc(Cl)c3Cl)CC2)cc(-c2ccccc2)n1C
Activity (Mus musculus [1]): <25% | Activity (Mus musculus [2]): 80%
